From ChEMBL document CHEMBL1132569

Key:
[1] = target: T1, Muscarinic acetylcholine receptor M1 (Homo sapiens) (UniProt P11229); test: Binding affinity at the NMS liganded human muscarinic acetylcholine receptor M1 was estimated as log affinity (log1/M)
T1 sequence (whole entry): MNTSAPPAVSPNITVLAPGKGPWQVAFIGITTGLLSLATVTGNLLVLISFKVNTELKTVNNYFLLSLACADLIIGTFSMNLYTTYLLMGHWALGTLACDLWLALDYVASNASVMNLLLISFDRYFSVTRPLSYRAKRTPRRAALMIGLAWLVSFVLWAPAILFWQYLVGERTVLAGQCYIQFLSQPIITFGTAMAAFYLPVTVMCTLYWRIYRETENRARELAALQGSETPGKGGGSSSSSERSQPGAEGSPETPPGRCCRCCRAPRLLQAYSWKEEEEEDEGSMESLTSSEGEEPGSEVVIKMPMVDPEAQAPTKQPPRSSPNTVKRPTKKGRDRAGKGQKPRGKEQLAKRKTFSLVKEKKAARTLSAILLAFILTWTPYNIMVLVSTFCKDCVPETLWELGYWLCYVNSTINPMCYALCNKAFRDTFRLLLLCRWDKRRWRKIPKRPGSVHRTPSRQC
Summary of the method: (§1)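 Equilibrium runs were ≥2 h with 2 × 10⁻⁴ M GTP and 0.1–0.7 nM ³H-NMS. Nonspecific binding was defined with 10⁻⁶ M QNB, and bound ligand was filtered and counted. Log affinities came from semiquantitative plus off-rate, quantitative equilibrium, or nonequilibrium assays, fitted by nonlinear least squares to the allosteric ternary complex model.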

[2] = target: T2, Muscarinic acetylcholine receptor M5 (Homo sapiens) (UniProt P08912); test: Cooperativity with NMS at Muscarinic acetylcholine receptor M5
T2 sequence (whole entry): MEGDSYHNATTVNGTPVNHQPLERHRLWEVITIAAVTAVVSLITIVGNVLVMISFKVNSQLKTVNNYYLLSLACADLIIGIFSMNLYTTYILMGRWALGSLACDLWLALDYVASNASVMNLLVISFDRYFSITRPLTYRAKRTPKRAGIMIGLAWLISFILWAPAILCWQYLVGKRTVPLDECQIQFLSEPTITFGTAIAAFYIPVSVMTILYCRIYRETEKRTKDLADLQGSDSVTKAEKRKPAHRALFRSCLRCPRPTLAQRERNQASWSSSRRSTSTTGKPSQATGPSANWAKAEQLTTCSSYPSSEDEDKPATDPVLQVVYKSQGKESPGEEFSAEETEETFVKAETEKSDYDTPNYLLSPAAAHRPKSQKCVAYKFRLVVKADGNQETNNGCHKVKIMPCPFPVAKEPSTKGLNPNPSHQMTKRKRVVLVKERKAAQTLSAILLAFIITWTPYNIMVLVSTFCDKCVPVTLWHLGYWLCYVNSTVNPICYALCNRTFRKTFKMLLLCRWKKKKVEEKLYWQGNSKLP
Summary of the method: (§2)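 Equilibrium ³H-NMS binding in CHO membranes expressing human m1–m5 receptors was measured with and without ACh, alone and with three agent concentrations. Data were converted to affinity ratios, meaning apparent primary-ligand affinity with agent divided by affinity without it.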

[3] = target: T2, Muscarinic acetylcholine receptor M5 (Homo sapiens); test: Cooperativity with acetylcholine at Muscarinic acetylcholine receptor M5; summary of the method: as §2
[4] = target: T1, Muscarinic acetylcholine receptor M1 (Homo sapiens); test: Cooperativity with NMS at human muscarinic acetylcholine receptor M1; summary of the method: as §2
[5] = target: T1, Muscarinic acetylcholine receptor M1 (Homo sapiens); test: Binding affinity at the unliganded human muscarinic acetylcholine receptor M1 was estimated as log affinity (log1/M); summary of the method: as §1
[6] = target: T3, Muscarinic acetylcholine receptor M4 (Homo sapiens) (UniProt P08173); test: Binding affinity at the unliganded human muscarinic acetylcholine receptor M4 was estimated as log affinity (log1/M); summary of the method: as §1
T3 sequence (whole entry): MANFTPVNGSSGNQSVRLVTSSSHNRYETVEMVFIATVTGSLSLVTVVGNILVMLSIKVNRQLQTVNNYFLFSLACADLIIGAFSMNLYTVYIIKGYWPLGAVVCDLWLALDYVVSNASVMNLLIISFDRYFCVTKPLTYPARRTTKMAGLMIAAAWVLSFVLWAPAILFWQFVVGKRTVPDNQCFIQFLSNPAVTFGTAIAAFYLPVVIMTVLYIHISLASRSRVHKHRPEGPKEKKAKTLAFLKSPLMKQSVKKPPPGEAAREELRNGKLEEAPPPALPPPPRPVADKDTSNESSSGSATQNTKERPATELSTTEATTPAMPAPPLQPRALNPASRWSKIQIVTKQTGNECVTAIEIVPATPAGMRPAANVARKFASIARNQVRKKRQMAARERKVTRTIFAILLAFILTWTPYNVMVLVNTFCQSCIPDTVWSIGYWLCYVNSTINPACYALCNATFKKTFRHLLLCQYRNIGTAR

[7] = target: T1, Muscarinic acetylcholine receptor M1 (Homo sapiens); test: Cooperativity with acetylcholine at human muscarinic acetylcholine receptor M1; summary of the method: as §2
[8] = target: T4, Muscarinic acetylcholine receptor M2 (Homo sapiens) (UniProt P08172); test: Binding affinity at the unliganded human muscarinic acetylcholine receptor M2 was estimated as log affinity (log1/M); summary of the method: as §1
T4 sequence (whole entry): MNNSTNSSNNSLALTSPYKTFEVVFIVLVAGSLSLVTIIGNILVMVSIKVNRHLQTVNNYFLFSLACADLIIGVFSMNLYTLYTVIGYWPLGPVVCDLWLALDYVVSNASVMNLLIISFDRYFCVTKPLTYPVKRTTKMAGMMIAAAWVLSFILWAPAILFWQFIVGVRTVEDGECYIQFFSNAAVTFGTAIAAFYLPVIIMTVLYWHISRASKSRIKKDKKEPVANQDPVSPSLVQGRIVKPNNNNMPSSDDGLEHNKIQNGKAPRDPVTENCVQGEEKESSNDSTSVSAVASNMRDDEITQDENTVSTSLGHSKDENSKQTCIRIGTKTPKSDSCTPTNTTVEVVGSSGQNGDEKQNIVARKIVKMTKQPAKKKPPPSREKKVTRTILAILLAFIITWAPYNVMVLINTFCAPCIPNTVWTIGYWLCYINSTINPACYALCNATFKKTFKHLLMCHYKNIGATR

[9] = target: Muscarinic acetylcholine receptor M3 (Homo sapiens) (UniProt P20309); test: Cooperativity with NMS at human muscarinic acetylcholine receptor M3; summary of the method: as §2
Sequence of Muscarinic acetylcholine receptor M3 (Homo sapiens) (P20309 whole entry, looked up): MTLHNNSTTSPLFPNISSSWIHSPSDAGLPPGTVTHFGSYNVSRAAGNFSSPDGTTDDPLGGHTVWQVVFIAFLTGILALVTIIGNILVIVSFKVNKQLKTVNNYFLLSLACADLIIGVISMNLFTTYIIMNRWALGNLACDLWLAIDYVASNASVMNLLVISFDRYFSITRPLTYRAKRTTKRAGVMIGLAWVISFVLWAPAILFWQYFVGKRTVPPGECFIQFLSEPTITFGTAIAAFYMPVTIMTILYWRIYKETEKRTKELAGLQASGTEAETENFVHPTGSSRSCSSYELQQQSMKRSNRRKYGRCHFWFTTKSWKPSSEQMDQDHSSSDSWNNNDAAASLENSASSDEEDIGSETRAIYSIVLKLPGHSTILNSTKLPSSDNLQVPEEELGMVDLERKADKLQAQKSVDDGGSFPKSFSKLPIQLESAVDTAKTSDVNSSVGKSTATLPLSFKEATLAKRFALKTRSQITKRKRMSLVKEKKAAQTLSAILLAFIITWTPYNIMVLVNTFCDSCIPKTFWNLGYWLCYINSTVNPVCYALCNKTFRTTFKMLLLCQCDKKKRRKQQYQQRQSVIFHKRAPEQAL

[10] = target: Muscarinic acetylcholine receptor M3 (Homo sapiens) (UniProt P20309); test: Binding affinity at the unliganded human muscarinic acetylcholine receptor M3 was estimated as log affinity (log1/M); summary of the method: as §1
[11] = target: T3, Muscarinic acetylcholine receptor M4 (Homo sapiens); test: Cooperativity with NMS at human muscarinic acetylcholine receptor M4; summary of the method: as §2
[12] = target: Muscarinic acetylcholine receptor M3 (Homo sapiens) (UniProt P20309); test: Cooperativity with acetylcholine at human muscarinic acetylcholine receptor M3; summary of the method: as §2
[13] = target: T2, Muscarinic acetylcholine receptor M5 (Homo sapiens); test: Binding affinity at the NMS liganded human muscarinic acetylcholine receptor M5 was estimated as log affinity (log1/M); summary of the method: as §1
[14] = target: T3, Muscarinic acetylcholine receptor M4 (Homo sapiens); test: Cooperativity with acetylcholine at human muscarinic acetylcholine receptor M4; summary of the method: as §2
[15] = target: T4, Muscarinic acetylcholine receptor M2 (Homo sapiens); test: Binding affinity at the NMS liganded human muscarinic acetylcholine receptor M2 was estimated as log affinity (log1/M); summary of the method: as §1
[16] = target: Muscarinic acetylcholine receptor M3 (Homo sapiens) (UniProt P20309); test: Binding affinity at the NMS liganded human muscarinic acetylcholine receptor M3 was estimated as log affinity (log1/M); summary of the method: as §1
[17] = target: T3, Muscarinic acetylcholine receptor M4 (Homo sapiens); test: Binding affinity at the NMS liganded human muscarinic acetylcholine receptor M4 was estimated as log affinity (log1/M); summary of the method: as §1
[18] = target: T4, Muscarinic acetylcholine receptor M2 (Homo sapiens); test: Cooperativity with acetylcholine at human muscarinic acetylcholine receptor M2; summary of the method: as §2
[19] = target: T2, Muscarinic acetylcholine receptor M5 (Homo sapiens); test: Binding affinity at the unliganded Muscarinic acetylcholine receptor M5 was estimated as log affinity (log1/M); summary of the method: as §1
[20] = target: T4, Muscarinic acetylcholine receptor M2 (Homo sapiens); test: Cooperativity with NMS at human muscarinic acetylcholine receptor M2; summary of the method: as §2

Compound: COc1cc2c(cc1OC)[C@@]13CC[N+]4(C)CC5=CCO[C@H]6CC(=O)N2[C@H]1[C@H]6[C@H]5C[C@@H]34 (stereo not given in full)
- Affinity [1]: 4
- Cooperativity [2]: 0.8
- Cooperativity [3]: < 0.2
- Cooperativity [4]: 1.19
- Affinity [5]: 4
- Affinity [6]: 4.3
- Cooperativity [7]: 0.8
- Affinity [8]: 4
- Cooperativity [9]: 1.19
- Affinity [10]: 3.5
- Cooperativity [11]: 1.19
- Cooperativity [12]: 2
- Affinity [13]: 2.9
- Cooperativity [14]: 0.8
- Affinity [15]: 4.5
- Affinity [16]: 3.6
- Affinity [17]: 4.4
- Cooperativity [18]: 0.8
- Affinity [19]: 3.3
- Cooperativity [20]: > 2

Compound: COc1cc2c(cc1OC)[C@@]13CCN4CC5=CCO[C@H]6CC(=O)N2[C@H]1[C@H]6[C@H]5C[C@H]43
- Affinity [1]: 4.5
- Cooperativity [2]: < 0.2
- Cooperativity [3]: < 0.2
- Cooperativity [4]: 1.19
- Affinity [5]: 4.6
- Affinity [6]: 4.8
- Cooperativity [7]: 2
- Affinity [8]: 4.5
- Cooperativity [9]: 0.8
- Affinity [10]: 3.5
- Cooperativity [11]: 0.8
- Cooperativity [12]: 0.8
- Affinity [13]: 3.3
- Cooperativity [14]: 0.8
- Affinity [15]: 4.7
- Affinity [16]: 2.9
- Affinity [17]: 4.5
- Cooperativity [18]: 0.8
- Affinity [19]: 4.3
- Cooperativity [20]: 2

Compound: COc1cc2c(cc1OC)[C@@]13CC[N+]4(N)CC5=CCO[C@H]6CC(=O)N2[C@H]1[C@H]6[C@H]5C[C@@H]34 (stereo not given in full)
- Affinity [1]: 3.8
- Cooperativity [2]: 0.8
- Cooperativity [3]: 0.8
- Cooperativity [4]: 1.19
- Affinity [5]: 3.8
- Affinity [6]: < 4
- Cooperativity [7]: 0.8
- Affinity [8]: < 4
- Cooperativity [9]: 1.19
- Affinity [10]: 3.8
- Cooperativity [11]: 2
- Cooperativity [12]: > 2
- Affinity [13]: 3.3
- Cooperativity [14]: 0.8
- Affinity [15]: 4.2
- Affinity [16]: 3.9
- Affinity [17]: 4.2
- Cooperativity [18]: 0.8
- Affinity [19]: 3.6
- Cooperativity [20]: 2
